# Rows were chosen to be rich in hits. Some 3.7% of all compounds tested hit in one or more screens of this group.
# hERG protect = hERG rescue from dofetilide block, primary screen, cell-based, CHO-hERG, FluxOR thallium flux, dofetilide IC70 | activation (rescue from dofetilide block), less the hit threshold, % at 10 µM | dofetilide IC70 present | 310,000 compounds, 0.51% hits;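 active = activation above the mean of controls blocked by dofetilide plus 5 SD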;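 note: thallium influx through hERG after potassium depolarization seen as dye fluorescence rise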
# KCNK3 inh = human KCNK3 channel inhibitors, primary screen, CHO cells, FluxOR thallium flux, B-score; Potassium channel subfamily K member 3 (Homo sapiens), O14649; B-score at 10 µM; 340,000 compounds, 0.84% hits; FluxOR fluorescence; stronger effect = lower value;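 active = B-score under library mean minus 4 SD, starting fluorescence ratio at most library mean plus 5 SD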;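 note: more negative B-score means stronger inhibition of thallium flux through KCNK3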
# KCNQ1 pot = potentiators or activators of KCNQ1 channel, primary screen, cell-based, thallium flux, high-throughput. Potassium voltage-gated channel subfamily KQT member 1 (Homo sapiens), P51787. CHO-K1 KCNQ1, thallium flux FluxOR fluorescence; stronger effect = higher value. B-score at 10 µM. 310,000 compounds, 0.35% hits;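 active = fluorescence ratio B-score, a plate-corrected score, at least three library SD, with initial intensity B-score within 5 SD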
#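 Test system: CHO-K1 cells stably expressing KCNQ1 / Medium: assay buffer / Also added: depolarizing K+/Tl+ stimulus, K2SO4 and Tl2SO4 each 12.5 mM in 5x stock / Incubation: 90 min dye loading and 20 min compound exposure, both at room temperature / Signal: thallium influx via FluxOR fluorescence, kinetic imaging / Evaluation: B score of baseline-normalized fluorescence ratio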
# KCNK9 block = KCNK9 potassium channel inhibitors, primary screen, HEK293 cells, thallium flux. Potassium channel subfamily K member 9 (Homo sapiens), Q9NPC2. FluxOR thallium flux fluorescence; stronger effect = lower value. B-score at 10 µM. 310,000 compounds, 1.2% hits;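 active = ratio B-score over 3 SD below the library mean, with starting fluorescence within 5 SD of its mean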;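 note: negative B-score means less thallium flux so channel inhibition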
# Target sequence (Q9NPC2 whole entry, looked up): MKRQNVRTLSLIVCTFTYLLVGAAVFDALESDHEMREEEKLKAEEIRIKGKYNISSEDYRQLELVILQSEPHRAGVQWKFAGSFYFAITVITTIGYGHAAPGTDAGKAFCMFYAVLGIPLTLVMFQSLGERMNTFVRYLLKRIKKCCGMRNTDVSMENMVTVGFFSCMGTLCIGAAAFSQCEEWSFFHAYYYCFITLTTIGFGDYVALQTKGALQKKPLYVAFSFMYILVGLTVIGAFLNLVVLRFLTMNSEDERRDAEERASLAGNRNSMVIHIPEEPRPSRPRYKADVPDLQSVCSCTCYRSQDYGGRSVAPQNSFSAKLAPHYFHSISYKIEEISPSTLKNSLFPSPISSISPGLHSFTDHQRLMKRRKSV
# KCNQ1 block = inhibitors of human KCNQ1 channel, primary screen, cell-based, thallium flux, high-throughput; Potassium voltage-gated channel subfamily KQT member 1 (Homo sapiens), P51787; CHO-K1 KCNQ1, FluxOR thallium flux fluorescence; stronger effect = higher value; B-score at 10 µM; 310,000 compounds, 1.3% hits;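 active = compounds whose thallium flux B-score, printed positive for inhibition, exceeds three library SD while starting fluorescence stays within three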;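 note: channel opened by potassium depolarization with thallium stimulus after 20 min compound exposure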
# Kir21 block = inhibitors of mouse Kir2.1 inward-rectifier potassium channel. AID 1672, 2009. 310,000 compounds, 0.85% hits. B-score at 10 µM. Inward rectifier potassium channel 2 (Mus musculus), P35561. HEK293-Kir2.1, FluxOR thallium flux fluorescence; stronger effect = lower value;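 active = fluorescence ratio B-score at or below minus 3 SD of library scores, with starting-brightness B-score within 2 SD, cut at about -4.2 in these data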;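 note: channel flux triggered by added potassium and thallium sulfate stimulus; B-score of peak minus minimum fluorescence over baseline after thallium stimulus; more negative B-score means stronger Kir2.1 block with less thallium influx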
# An asterisk follows results filed as active; i = inactive; . = no result shown.
SMILES,hERG protect,KCNK3 inh,KCNQ1 pot,KCNK9 block,KCNQ1 block,Kir21 block
COc1ccccc1NC(=O)c1ccc(CN(c2cc(Cl)ccc2C)S(=O)(=O)c2ccccc2)cc1,-4.1,i,i,i,i,0.47
CC(NCc1cccc(OCc2ccccc2)c1)C(O)c1ccccc1 (configuration not stated),-20.3,i,i,i,i,-10.5*
Cn1cc([N+](=O)[O-])c(C(=O)Nc2ccc(Br)cn2)n1,-8.5,i,i,i,i,-0.17
CCOC(=O)c1c(-c2ccccc2)csc1NC(=O)c1ccc(S(=O)(=O)N2CC(C)OC(C)C2)cc1 (configuration not stated),-10.4,i,i,i,i,1.13
N#CC1=C(N)NC(SCC(=O)c2ccc(Br)cc2)=C(C#N)C12CCCCC2,-26.3,i,i,i,12*,-1.12
COc1cc(C)c(C)cc1S(=O)(=O)N1CCN(Cc2ccccc2)CC1,-7.0,i,i,i,i,-0.18
COc1cc(/C=C2/C(=O)N(c3ccc(Br)cc3)N=C2C)cc(OC)c1OC,-7.8,i,i,i,8*,-0.1
COc1cccc(N(CC(=O)N2CCCC2)S(C)(=O)=O)c1,-8.6,i,i,i,i,2.08
COc1cc(OC)cc(C(=O)Nc2ccc(N3CCOCC3)cc2N2CCOCC2)c1,.,i,.,.,.,.
Oc1ccccc1CN1CCC(C(O)(c2ccccc2)c2ccccc2)CC1,-9.0,i,i,i,i,-5.24*
Cc1cccc(-c2nnc(-c3ccc4ccccc4c3)o2)c1,.,-9.2*,.,.,.,.
Cc1ccc(C)c2c1[nH]c1ccc([N+](=O)[O-])cc12,-6.5,i,i,i,8*,-0.47
O=C(COC(=O)Cc1c(Cl)cccc1Cl)Nc1ccc2[nH]c(=O)[nH]c2c1,-13.3,i,i,i,i,-0.64
COc1ccccc1N1C(=O)C2C(C(=O)c3ccccc3)=NN(c3ccc(C)cc3)C2C1=O (configuration not stated),-10.3,i,i,i,6*,0.2
COc1cccc(N2C(=O)CC(N3CCC(c4nc5ccccc5[nH]4)CC3)C2=O)c1 (configuration not stated),-23.4,i,i,i,i,0.04
O=C(CCNC(=O)c1ccc(Cl)cc1)Nc1ccccc1N1CCCCC1,-21.9,i,i,i,i,-4.6*
Cc1ccc(S(=O)(=O)N(C)C)cc1NC(=O)C1CCCN(C(=O)c2ccc(Cl)cc2)C1 (configuration not stated),-17.5,i,i,i,i,0.1
O=C(NCCCN1CCCC1=O)Nc1ccc(F)c(Cl)c1,-11.3,i,i,i,6*,0.67
CCOC(=O)n1c(=O)n(Cc2ccc(Cl)c(Cl)c2)c2ccccc21,-6.5,i,i,-7.37*,i,0.25
CC(=O)c1ccc(S(=O)(=O)N2CCCc3ccccc32)cc1,-3.0,i,i,i,i,-3.14
COc1ccc(OC)c(/C=C2\SC(N3CCCC(C)C3)=NC2=O)c1 (configuration not stated),-13.2,i,i,i,7*,-0.1
Cc1sc(NC(=O)c2ccco2)c(C(=O)c2ccc(Cl)cc2)c1C,-8.7,i,i,i,i,1.31
Cc1ccc(NC2=NCC(=O)N2C2CCCC2)c(C)c1,-4.1,i,i,i,i,-1.22
Cc1ccc(COc2ccc(CNCCCN3CCCCCC3=O)cc2)cc1,-14.4,i,i,i,i,-5.07*
Cc1ccc(NC(=S)NCCSc2ccc(Cl)cc2)cc1,-3.0,i,i,i,i,0.13
SMILES,hERG protect,KCNK3 inh,KCNQ1 pot,KCNK9 block,KCNQ1 block,Kir21 block
CC(=O)N(C1=C(N)C(=O)c2ccccc2C1=O)C(C)C,6.3*,i,i,i,i,-0.45
COc1ccc(S(=O)(=O)N(C)C)cc1NCC(=O)Nc1cccc2ccccc12,-14.5,i,i,-7.37*,i,-1.68
Cc1cc(C)cc(C(=O)NC(CC(N)=O)c2ccc(N3CCN(c4ccccc4)CC3)c([N+](=O)[O-])c2)c1 (configuration not stated),-4.2,i,i,i,i,1.31
Cc1nn(C(=O)c2cccc([N+](=O)[O-])c2)c(C)c1Sc1ccccc1,-6.6,i,i,i,i,-4.35*
COc1cccc(OC)c1/C(O)=C(\C#N)c1nc2ccccc2[nH]1,-2.8,i,i,-7.72*,i,0.91
CC1CCCN(c2ccc([N+](=O)[O-])cc2C(=O)c2ccccc2)C1 (configuration not stated),-15.3,i,i,i,6*,-2.58
Cc1ccc(-n2c(SCC(=O)N(C)C3CCS(=O)(=O)C3)nc3ccccc3c2=O)c(C)c1 (configuration not stated),.,-9.18*,.,.,.,.
COc1ccc(Nc2c3c(nc4ccc(C)cc24)CCC3)cc1,-10.4,i,i,i,8*,-3.84
Cc1ccc([N+](=O)[O-])c2c1C(N1CC(C)OC(C)C1)C(C)(C)O2 (configuration not stated),5.4*,i,i,i,i,-0.4
CC(OC(=O)/C(C#N)=C/c1ccc(N(C)C)cc1)C(=O)NCc1ccco1 (configuration not stated),-11.1,i,i,i,7*,0
CCOC(=O)c1c(CSc2ccccc2)n(C)c2ccc(O)c(CN3CCOCC3)c12,-27.5,i,i,i,i,-5.37*
O=C(NCc1cccs1)c1cnc2sccn2c1=O,-6.9,i,i,i,i,1.04
Clc1ccc2c(c1)C(C1=NCCN1)c1ccccc1CS2 (configuration not stated),-4.5,i,i,i,i,2.26
Cc1ccc(S(=O)(=O)N(Cc2ccc(F)cc2)Cc2ccco2)cc1,-5.6,i,i,i,6*,-0.7
c1ccc(-c2nc(N3CCN(c4ccccc4)CC3)nc(-n3ccnc3)n2)cc1,-14.0,i,i,-7.07*,i,-0.1
O=P(Cc1cc(Br)cc(Br)c1OCCO)(c1ccccc1)c1ccccc1,-10.1,i,i,-6.75*,i,-1.19
CCC[C@H](CN[C@@H](CNC)[C@H](C)CC)NCCc1cc(C(F)(F)F)cc(C(F)(F)F)c1,-14.2,i,i,i,i,-4.24*
COc1ccc(S(=O)(=O)NCCSCc2ccco2)cc1C,-6.5,i,i,i,i,-2.88
CC1CCC2(CC1)NC(=O)N(CC(=O)NCc1ccc(Cl)cc1)C2=O (configuration not stated),.,i,.,.,.,.
O=C(NCc1nc2ncc(Br)cc2[nH]1)c1ccccc1,6.2*,i,i,i,i,0.24
Nc1[nH]n(-c2ccccc2)c(=O)c1N=Nc1ccc2ncsc2c1,-15.4,i,i,i,i,0.97
CCCn1c(=N)n(CC(O)COc2ccc(C)cc2)c2ccccc21 (configuration not stated),-7.0,i,i,i,i,-3.94

# High-throughput results (PubChem BioAssay)
